Square brackets hold non-standard residues; d marks the D form. Peptide text beside a SMILES is read from it. * marks the point of attachment. ξ: configuration not given here. Tyr(Nα,Nα-Bn2) = O=C([C@H](Cc1ccc(O)cc1)N(Cc1ccccc1)Cc1ccccc1)*; Phe(4-N(CH2CH2Cl)2) = N[C@@H](Cc1ccc(N(CCCl)CCCl)cc1)C(=O)O; Tyr(Nα,Nα-allyl2) = C=CCN(CC=C)[C@@H](Cc1ccc(O)cc1)C(=O)*; ξPhe(4-N(CH2CH2Cl)2) = NC(Cc1ccc(N(CCCl)CCCl)cc1)C(=O)O; X1 = O=C(C(Cc1ccc(O)cc1)N(Cc1ccccc1)Cc1ccccc1)*; ξL = CC(C)CC(N)C(=O)O; Aib = CC(C)(N)C(=O)O

For assay [1], the species on record is Mus musculus. Briefly: Ratio of IC50 of DADLE (agonist) exposed to the compound for 10 min and then washed 30 times to Ratio of IC50 of morphine (agonist) prior to exposure to compound. It is filed as functional. The gist of the method:
(§1)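 Irreversible antagonism was measured in isolated tissue. The tissue was exposed to the compound for 10 min (30 min in some cases), then washed 30 times with fresh buffer to remove non-covalently bound ligand. Agonist IC50 was then redetermined. The ratio is this post-wash IC50 over the agonist IC50 in the same tissue before exposure. Mean ± SEM, n = 3 unless otherwise noted.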

For assay [2], the species on record is Mus musculus. Briefly: Ratio of IC50 of morphine (agonist) expossed to the compound for 10 min and then washed 30 times to Ratio of IC50 of morphine (agonist) prior to exposure to compound. It is filed as functional. The gist of the method:
as §1

In assay [3] the target is Kappa-type opioid receptor (Cavia porcellus) (UniProt P41144). As to the kind of experiment: Ratio of IC50 of ethylketazocine (agonist) after 10 min of incubation along with compound (antagonist) and IC50 of agonist in absence of compound for Opioid receptor kappa 1 at 1 uM in GPI assay (Exp 1). Type of assay: functional. The gist of the method: (§2)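 Reversible antagonism was measured in electrically stimulated isolated tissue (MVD or GPI) with the antagonist present. Agonists were morphine (μ), ethylketazocine (κ) and DADLE (δ). The value is the agonist IC50 with antagonist divided by the IC50 without it, i.e. the fold rightward shift of the agonist dose-response curve. Mean ± SEM, n = 3 unless otherwise noted.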
Sequence of Kappa-type opioid receptor (Cavia porcellus) (P41144 whole entry): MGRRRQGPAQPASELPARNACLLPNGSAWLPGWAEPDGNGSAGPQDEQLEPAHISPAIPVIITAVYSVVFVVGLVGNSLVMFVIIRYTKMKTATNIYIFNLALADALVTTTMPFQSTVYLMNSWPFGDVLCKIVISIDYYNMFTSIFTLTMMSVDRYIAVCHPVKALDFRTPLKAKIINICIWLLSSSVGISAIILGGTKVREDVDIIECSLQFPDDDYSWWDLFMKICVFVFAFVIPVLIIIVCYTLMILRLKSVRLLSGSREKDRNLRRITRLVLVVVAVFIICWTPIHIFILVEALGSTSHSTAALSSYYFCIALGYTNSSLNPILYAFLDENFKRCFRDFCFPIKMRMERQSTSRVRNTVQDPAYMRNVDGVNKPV

Assay [4] shares this target. As to the kind of experiment: Ratio of IC50 of ethylketazocine (agonist) after 10 min of incubation along with compound (antagonist) and IC50 of agonist in absence of compound for Opioid receptor kappa 1 at 1 uM in GPI assay (Exp 2). Type of assay: functional. The gist of the method:
as §2

For assay [5], the target named is T1, Opioid receptor (Mus musculus) (UniProt P42866+P32300+P33534). Briefly: Reversible opioid agonist activity in the electrically stimulated mouse vas deferens(MVD) at 10 uM of concentration. Type of assay: functional.
T1 sequence (P32300 whole entry, looked up): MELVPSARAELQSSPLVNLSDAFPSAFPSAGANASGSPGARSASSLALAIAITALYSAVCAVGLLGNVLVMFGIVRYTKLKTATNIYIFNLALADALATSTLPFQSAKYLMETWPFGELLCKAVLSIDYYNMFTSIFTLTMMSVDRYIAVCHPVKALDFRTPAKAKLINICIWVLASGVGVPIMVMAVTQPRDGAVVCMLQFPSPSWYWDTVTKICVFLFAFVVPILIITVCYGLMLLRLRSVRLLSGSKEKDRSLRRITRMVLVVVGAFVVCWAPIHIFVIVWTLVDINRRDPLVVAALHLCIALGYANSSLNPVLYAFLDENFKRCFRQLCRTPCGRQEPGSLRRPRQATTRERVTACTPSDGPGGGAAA
T1 sequence (P33534 whole entry, looked up): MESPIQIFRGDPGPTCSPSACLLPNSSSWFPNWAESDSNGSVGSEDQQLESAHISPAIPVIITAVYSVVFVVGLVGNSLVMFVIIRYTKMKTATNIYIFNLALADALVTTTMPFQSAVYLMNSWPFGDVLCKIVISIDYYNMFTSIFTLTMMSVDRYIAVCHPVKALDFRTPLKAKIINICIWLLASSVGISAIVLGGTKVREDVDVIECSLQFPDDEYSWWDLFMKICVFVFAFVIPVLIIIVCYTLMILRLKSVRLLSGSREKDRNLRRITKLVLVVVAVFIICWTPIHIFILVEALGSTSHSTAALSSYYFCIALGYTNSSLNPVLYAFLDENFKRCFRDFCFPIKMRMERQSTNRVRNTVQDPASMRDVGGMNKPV
T1 sequence (P42866 whole entry, looked up): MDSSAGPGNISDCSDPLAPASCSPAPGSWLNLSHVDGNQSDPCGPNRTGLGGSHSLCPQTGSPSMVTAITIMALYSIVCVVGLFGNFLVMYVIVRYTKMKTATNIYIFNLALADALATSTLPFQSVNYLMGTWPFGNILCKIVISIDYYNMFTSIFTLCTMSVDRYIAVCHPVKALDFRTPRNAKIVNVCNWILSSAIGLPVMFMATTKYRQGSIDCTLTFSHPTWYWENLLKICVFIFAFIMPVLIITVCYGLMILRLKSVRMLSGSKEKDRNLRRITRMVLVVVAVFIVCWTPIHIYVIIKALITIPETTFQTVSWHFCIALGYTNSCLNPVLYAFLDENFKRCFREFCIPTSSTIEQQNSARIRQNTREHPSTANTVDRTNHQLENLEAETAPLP
In assay [6] the target is Delta-type opioid receptor (Mus musculus) (UniProt P32300). As to the kind of experiment: Ratio of IC50 of DADLE (agonist) after 10 min of incubation along with compound (antagonist) and IC50 of agonist in the absence of compound for Opioid receptor delta 1 at 1 uM in MVD assay. Type of assay: functional. The gist of the method:
as §2

For assay [7] the target is unchanged. As to the kind of experiment: Ratio of IC50 of DADLE (agonist) after 10 min of incubation along with compound (antagonist) and IC50 of agonist in the absence of compound for Opioid receptor delta 1 at 10 uM in MVD assay. Type of assay: functional. The gist of the method: as §2
For assay [8], the target named is Mu-type opioid receptor (Cavia porcellus) (UniProt P97266). As to the kind of experiment: Ratio of IC50 of […] (agonist) after 10 min of incubation along with compound (antagonist) and IC50 of agonist in absence of compound for Opioid receptor mu 1 at 1 uM in GPI assay (exp 1). It is filed as functional. The gist of the method: as §2
Sequence of Mu-type opioid receptor (Cavia porcellus) (P97266 whole entry): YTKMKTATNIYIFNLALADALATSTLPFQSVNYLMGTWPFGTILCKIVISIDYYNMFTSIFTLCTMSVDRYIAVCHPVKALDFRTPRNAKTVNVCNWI
The target is the same in assay [9]. As to the kind of experiment: Ratio of IC50 of […] (agonist) after 10 min of incubation along with compound (antagonist) and IC50 of agonist in absence of compound for Opioid receptor mu 1 at 1 uM in GPI assay (exp 2). It is filed as functional. The gist of the method: as §2
The target of assay [10] is Mu-type opioid receptor (Mus musculus) (UniProt P42866). As to the kind of experiment: Ratio of IC50 of […] (agonist) after 10 min of incubation along with compound (antagonist) and IC50 of agonist in absence of compound for Opioid receptor mu 1 at 1 uM in MVD assay. It is filed as functional. The gist of the method:
as §2

In assay [11] the target is T2, Opioid receptors; mu/kappa/delta (Homo sapiens) (UniProt P41145+P41143+P35372). Briefly: Reversible opioid agonist activity in the electrically stimulated guinea pig ileum(GPI) at 1 uM concentration (exp 1). The note with it: Cavia porcellus, target entry is the homologue from another species. Type of assay: functional, tissue-based.
T2 sequence (P35372 whole entry, looked up): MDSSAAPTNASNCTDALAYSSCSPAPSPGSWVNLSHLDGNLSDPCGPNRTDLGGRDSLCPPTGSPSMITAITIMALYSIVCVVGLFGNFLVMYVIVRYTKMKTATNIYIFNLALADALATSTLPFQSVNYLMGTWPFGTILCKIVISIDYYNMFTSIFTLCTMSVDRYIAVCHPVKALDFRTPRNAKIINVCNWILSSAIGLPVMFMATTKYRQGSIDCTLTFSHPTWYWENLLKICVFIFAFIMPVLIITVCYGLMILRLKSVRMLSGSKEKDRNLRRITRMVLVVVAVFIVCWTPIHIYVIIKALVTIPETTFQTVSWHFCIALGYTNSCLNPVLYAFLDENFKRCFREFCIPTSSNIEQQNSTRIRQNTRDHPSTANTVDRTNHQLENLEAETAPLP
T2 sequence (P41143 whole entry, looked up): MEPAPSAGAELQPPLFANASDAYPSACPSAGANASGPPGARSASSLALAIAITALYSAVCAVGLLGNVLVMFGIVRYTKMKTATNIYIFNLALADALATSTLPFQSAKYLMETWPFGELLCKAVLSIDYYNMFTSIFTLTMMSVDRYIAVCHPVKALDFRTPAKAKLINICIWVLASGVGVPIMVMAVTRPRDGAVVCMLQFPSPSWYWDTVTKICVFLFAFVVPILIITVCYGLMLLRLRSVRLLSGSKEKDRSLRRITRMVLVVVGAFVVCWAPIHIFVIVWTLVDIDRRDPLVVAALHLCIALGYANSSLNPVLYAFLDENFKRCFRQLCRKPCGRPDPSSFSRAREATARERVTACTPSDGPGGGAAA
T2 sequence (P41145 whole entry, looked up): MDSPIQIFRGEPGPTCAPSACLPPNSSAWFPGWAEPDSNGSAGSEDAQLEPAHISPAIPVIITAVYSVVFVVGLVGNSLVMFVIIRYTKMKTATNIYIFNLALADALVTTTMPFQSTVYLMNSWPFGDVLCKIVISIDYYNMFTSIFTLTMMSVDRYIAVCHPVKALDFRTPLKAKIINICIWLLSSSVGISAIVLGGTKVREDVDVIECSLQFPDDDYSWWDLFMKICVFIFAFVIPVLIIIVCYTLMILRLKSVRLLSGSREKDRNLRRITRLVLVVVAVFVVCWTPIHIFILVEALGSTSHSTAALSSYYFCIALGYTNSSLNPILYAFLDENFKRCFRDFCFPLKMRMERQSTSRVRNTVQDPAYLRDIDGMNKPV
In assay [12] the target is T2, Opioid receptors; mu/kappa/delta (Homo sapiens). As to the kind of experiment: Reversible opioid agonist activity in the electrically stimulated guinea pig ileum(GPI) at 1 uM concentration (exp 2). It is filed as functional, tissue-based. The note with it: Cavia porcellus, target entry is the homologue from another species.
In assay [13] the target is T1, Opioid receptor (Mus musculus). As to the kind of experiment: (§3) Reversible opioid agonist activity in the electrically stimulated mouse vas deferens(MVD) at 1 uM concentration. It is filed as functional.
Assay [14] concerns the target Kappa-type opioid receptor (Cavia porcellus) (UniProt P41144). Briefly: Ratio of IC50 of ethylketazocine (agonist) after 10 min of incubation along with compound (antagonist) and IC50 of agonist in absence of compound for kappa opioid receptor at 1 uM in GPI assay (Exp 1). It is filed as functional. The gist of the method:
as §2

The target in assay [15] is Mu-type opioid receptor (Cavia porcellus) (UniProt P97266). Briefly: Ratio of IC50 of […] (agonist) after 10 min of incubation along with compound (antagonist) and IC50 of agonist in absence of compound for mu opioid receptor at 1 uM in GPI assay (Exp 2). Type of assay: functional. The gist of the method:
as §2

The species named for assay [16] is Cavia porcellus. As to the kind of experiment: Reversible opioid agonist activity in the electrically stimulated guinea pig ileum(GPI) at 1 uM concentration (Exp 1). It is filed as functional.
The species named for assay [17] is Cavia porcellus. As to the kind of experiment: (§4) Reversible opioid agonist activity in the electrically stimulated guinea pig ileum(GPI) at 1 uM concentration (Exp 2).
Assay [18] addresses Delta-type opioid receptor (Mus musculus) (UniProt P32300). Briefly: Ratio of IC50 of DADLE (agonist) after 10 min of incubation along with compound (antagonist) and IC50 of agonist in the absence of compound for delta opioid receptor at 1 uM in MVD assay. It is filed as functional. The gist of the method:
as §2

The species entered for assay [19] is Mus musculus. The description is as §3. It is filed as functional.
Assay [20] addresses Mu-type opioid receptor (Homo sapiens) (UniProt P35372). As to the kind of experiment: Ratio of IC50 of […] (agonist) after 10 min of incubation along with compound (antagonist) and IC50 of agonist in absence of compound for mu opioid receptor at 1 uM in MVD assay. Type of assay: functional. The following applies: Mus musculus. The gist of the method: as §2
Assay [21] deals with Kappa-type opioid receptor (Cavia porcellus) (UniProt P41144). The note with it: 1 uM.
Assay [22] concerns the target Mu-type opioid receptor (Cavia porcellus) (UniProt P97266). The following applies: 1 uM.
The target in assay [23] is Delta-type opioid receptor (Homo sapiens) (UniProt P41143). The following applies: Cavia porcellus; 1 uM.
Sequence of Delta-type opioid receptor (Homo sapiens) (P41143 whole entry): as the sequence (P41143 whole entry, looked up) above
Assay [24] has the same target. The note with it: Cavia porcellus; 1 uM. The source holds these as a separate data set.
Assay [25] addresses Delta-type opioid receptor (Mus musculus) (UniProt P32300). The note with it: 10 uM.
Assay [26] concerns the target Delta-type opioid receptor (Homo sapiens) (UniProt P41143). The note with it: Cavia porcellus; 1 uM. This is another data set of the same source.
The species entered for assay [27] is Mus musculus. As to the kind of experiment: Ratio of IC50 of DADLE (agonist) expossed to the compound for 10 min and then washed 30 times to Ratio of IC50 of morphine (agonist) prior to exposure to compound. Type of assay: functional. The gist of the method: as §1
The target in assay [28] is T2, Opioid receptors; mu/kappa/delta (Homo sapiens). Described as §4. Type of assay: functional, tissue-based. The following applies: Cavia porcellus, target entry is the homologue from another species.
For assay [29] the target is unchanged. The following applies: Cavia porcellus; Ileum; 1 uM.
In assay [30] the target is Mu-type opioid receptor (Cavia porcellus) (UniProt P97266). The note with it: 1 uM. This is another data set of the same source.
Assay [31] shares this target. The following applies: 1 uM. The source holds these as a separate data set.
For assay [32], the target named is Mu-type opioid receptor (Mus musculus) (UniProt P42866). The following applies: 10 uM.
Sequence of Mu-type opioid receptor (Mus musculus) (P42866 whole entry): as the sequence (P42866 whole entry, looked up) above

Sequence of Delta-type opioid receptor (Mus musculus) (P32300 whole entry): as the sequence (P32300 whole entry, looked up) above
Sequence of Mu-type opioid receptor (Homo sapiens) (P35372 whole entry): as the sequence (P35372 whole entry, looked up) above

The inhibition is the change of the read-out against control, counted positive when it falls. In the case of `C=CCN(CC=C)[C@@H](Cc1ccc(O)cc1)C(=O)NC(C)(C)C(=O)NC(C)(C)C(=O)N[C@@H](Cc1ccc(N(CCCl)CCCl)cc1)C(=O)N[C@@H](CC(C)C)C(=O)O` ({Tyr(Nα,Nα-allyl2)}-[Aib][Aib][Phe(4-N(CH2CH2Cl)2)]L-OH), the IC50 ratio in the assay filed under Mus musculus [1] was determined as 2.9; in the assay listed under Mus musculus [2] it was 3; in assay [3] it was 0.3; in assay [4], 0.6; in assay [6], 5; in [7], 19.4. Also, the IC50 ratio in assay [8] was determined as 0.6; in assay [9] it was 1; in assay [10], 2.2. The inhibition in [5] is 16.8%; in assay [11], 8.1%; in [12], 14.7%; in assay [13], 20.6%.
Turning to `C=CCN(CC=C)[C@@H](Cc1ccc(O)cc1)C(=O)NCC(=O)NCC(=O)N[C@@H](Cc1ccccc1)C(=O)N[C@@H](CC(C)C)C(=O)O` ({Tyr(Nα,Nα-allyl2)}-GGFL-OH), the IC50 ratio in [14] came to 0.6; in assay [15], 1.1; in [18] it was 2.7; in [20], 0.8; in assay [21] it was 1.1; in [22] it was 0.8. Moreover, the inhibition at 1 µM in the assay listed under Cavia porcellus [16] (Cavia porcellus, Ileum) is -6.7%; in the assay listed under Cavia porcellus [17], 0%; in the assay listed under Mus musculus [19], 10%.
As for `CC(C)C[C@H](NC(=O)[C@H](Cc1ccccc1)NC(=O)CNC(=O)CNC(=O)[C@H](Cc1ccc(O)cc1)N(Cc1ccccc1)Cc1ccccc1)C(=O)O` ({Tyr(Nα,Nα-Bn2)}-GGFL-OH), the IC50 ratio worked out at 1 in assay [14]; 6.6 in assay [18]; 1 in the assay listed under Mus musculus [2]; 0.6 in [20]; 1 in assay [21]; 0.8 in assay [23]. Moreover, the IC50 ratio worked out at 1.2 in assay [24], 96.9 in [25] and 2.5 in assay [26]. The figures for the inhibition at 1 µM in the assay filed under Cavia porcellus [16], in the assay filed under Cavia porcellus [17] and in the assay filed under Mus musculus [19] were 1.9%, 2.9% and 11.4%, respectively.
As to `CC(C)CC(NC(=O)C(Cc1ccc(N(CCCl)CCCl)cc1)NC(=O)CNC(=O)CNC(=O)C(Cc1ccc(O)cc1)N(Cc1ccccc1)Cc1ccccc1)C(=O)O` (stereo not drawn) (X1-GG[ξPhe(4-N(CH2CH2Cl)2)][ξL]-OH), the IC50 ratio in the assay filed under Mus musculus [27] was found to be 2.4; in the assay listed under Mus musculus [2], 1.2; in assay [3], 0.4; in assay [4], 0.4; in [6], 3; in assay [7], 7.7. The IC50 ratio in assay [10] is 1; in assay [30], 0.5; in assay [31], 0.7; in assay [32] it was 1.7. Moreover, the inhibition in assay [5] is 18.3%; in [13] it was 16.2%; in assay [28] it was 10%; in assay [29], 4.8%.

The values are drawn from ChEMBL document CHEMBL1123840, “Synthesis and evaluation of melphalan-containing N,N-dialkylenkephalin analogues as irreversible antagonists of the delta opioid receptor” (J Med Chem, 1987).
